Laboratory results published in publication PMC5519285 (Pharmacology, biochemistry, and behavior, 2017).
“Also recorded” adds a separate entry of the source. Where two headings read alike, the source gives them in different places. Marks after values point to notes of the source that are not given here.

What was measured:
rats [1] = conditions: cited from earlier work
[2] = ref Poe et al., 2016; cited from earlier work
rats [3] = assay: Pentylenetetrazole; assay type: in vivo, rat; conditions: i.p.
In short: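 Male Sprague Dawley rats (90–110 g), test compound suspended in 1% hydroxyethylcellulose/0.05% tween 80/0.05% antifoam, given 30 mg/kg i.p. 30 min before testing. Percent of rats without clonic convulsions recorded, 5 rats/group (vehicle 20), Fisher's exact test.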

hGABAAR (α2β3γ2) = hGABAAR (α2β3γ2) (Homo sapiens, UniProt P18507+P47869); assay type: cell-based
Sequence of hGABAAR (α2β3γ2) (P47869 29-451): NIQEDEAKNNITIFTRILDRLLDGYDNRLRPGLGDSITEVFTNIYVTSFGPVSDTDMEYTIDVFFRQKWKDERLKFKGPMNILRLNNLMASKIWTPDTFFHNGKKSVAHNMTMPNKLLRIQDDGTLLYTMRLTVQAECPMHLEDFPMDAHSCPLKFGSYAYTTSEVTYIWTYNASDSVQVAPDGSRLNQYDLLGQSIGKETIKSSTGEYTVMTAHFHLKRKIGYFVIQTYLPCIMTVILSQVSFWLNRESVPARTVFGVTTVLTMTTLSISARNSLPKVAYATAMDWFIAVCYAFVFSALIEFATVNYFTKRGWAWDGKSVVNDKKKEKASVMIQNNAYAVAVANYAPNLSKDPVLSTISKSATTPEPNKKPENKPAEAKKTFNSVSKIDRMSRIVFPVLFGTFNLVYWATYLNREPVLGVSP
Sequence of hGABAAR (α2β3γ2) (P28472 26-473 partner): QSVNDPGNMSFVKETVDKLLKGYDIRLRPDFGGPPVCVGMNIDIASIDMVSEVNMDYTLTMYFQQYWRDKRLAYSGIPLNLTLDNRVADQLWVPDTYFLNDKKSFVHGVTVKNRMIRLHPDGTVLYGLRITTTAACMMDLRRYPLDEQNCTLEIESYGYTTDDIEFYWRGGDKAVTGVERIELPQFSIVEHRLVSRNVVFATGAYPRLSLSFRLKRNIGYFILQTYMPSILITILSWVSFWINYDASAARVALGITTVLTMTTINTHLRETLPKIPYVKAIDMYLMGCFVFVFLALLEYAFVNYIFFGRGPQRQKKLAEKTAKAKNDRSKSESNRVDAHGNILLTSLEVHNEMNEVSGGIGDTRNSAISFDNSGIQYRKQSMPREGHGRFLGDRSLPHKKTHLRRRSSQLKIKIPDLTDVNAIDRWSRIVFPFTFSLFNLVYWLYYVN
Sequence of hGABAAR (α2β3γ2) (P18507 40-475): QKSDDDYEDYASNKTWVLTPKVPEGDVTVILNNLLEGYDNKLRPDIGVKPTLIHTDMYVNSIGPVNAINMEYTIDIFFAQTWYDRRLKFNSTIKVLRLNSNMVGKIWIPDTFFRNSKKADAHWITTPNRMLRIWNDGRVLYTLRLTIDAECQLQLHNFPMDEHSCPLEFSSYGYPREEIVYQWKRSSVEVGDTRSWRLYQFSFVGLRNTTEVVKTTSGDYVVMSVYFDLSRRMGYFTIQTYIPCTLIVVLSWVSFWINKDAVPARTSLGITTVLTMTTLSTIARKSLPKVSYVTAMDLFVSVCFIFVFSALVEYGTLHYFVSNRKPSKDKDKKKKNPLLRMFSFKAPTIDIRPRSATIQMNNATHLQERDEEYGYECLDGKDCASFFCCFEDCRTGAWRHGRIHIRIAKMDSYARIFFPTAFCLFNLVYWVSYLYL

hGABAAR (α1β3γ2) = hGABAAR (α1β3γ2) (Homo sapiens, UniProt P14867+P18507); assay type: cell-based; conditions: HEK293 cells, human α1β3γ2, peak GABA EC15-evoked current
Sequence of hGABAAR (α1β3γ2) (P14867 28-456): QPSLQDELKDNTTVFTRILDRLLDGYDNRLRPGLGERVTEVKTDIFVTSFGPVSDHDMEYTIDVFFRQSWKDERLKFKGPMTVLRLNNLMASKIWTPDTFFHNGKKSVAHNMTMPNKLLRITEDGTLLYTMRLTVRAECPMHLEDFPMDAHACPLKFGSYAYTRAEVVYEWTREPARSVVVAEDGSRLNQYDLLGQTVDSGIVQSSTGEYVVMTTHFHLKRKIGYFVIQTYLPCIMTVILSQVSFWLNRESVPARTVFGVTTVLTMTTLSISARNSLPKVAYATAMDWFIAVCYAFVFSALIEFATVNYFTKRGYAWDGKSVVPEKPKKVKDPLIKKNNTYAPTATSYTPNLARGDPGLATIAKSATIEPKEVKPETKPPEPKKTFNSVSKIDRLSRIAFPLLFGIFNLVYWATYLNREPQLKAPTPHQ
Sequence of hGABAAR (α1β3γ2) (P28472 26-473 partner): as the sequence (P28472 26-473 partner) above
Sequence of hGABAAR (α1β3γ2) (P18507 40-475): as the sequence (P18507 40-475) above

hGABAAR (α3β3γ2) = hGABAAR (α3β3γ2) (Homo sapiens, UniProt P18507+P34903); assay type: cell-based
Sequence of hGABAAR (α3β3γ2) (P34903 29-492): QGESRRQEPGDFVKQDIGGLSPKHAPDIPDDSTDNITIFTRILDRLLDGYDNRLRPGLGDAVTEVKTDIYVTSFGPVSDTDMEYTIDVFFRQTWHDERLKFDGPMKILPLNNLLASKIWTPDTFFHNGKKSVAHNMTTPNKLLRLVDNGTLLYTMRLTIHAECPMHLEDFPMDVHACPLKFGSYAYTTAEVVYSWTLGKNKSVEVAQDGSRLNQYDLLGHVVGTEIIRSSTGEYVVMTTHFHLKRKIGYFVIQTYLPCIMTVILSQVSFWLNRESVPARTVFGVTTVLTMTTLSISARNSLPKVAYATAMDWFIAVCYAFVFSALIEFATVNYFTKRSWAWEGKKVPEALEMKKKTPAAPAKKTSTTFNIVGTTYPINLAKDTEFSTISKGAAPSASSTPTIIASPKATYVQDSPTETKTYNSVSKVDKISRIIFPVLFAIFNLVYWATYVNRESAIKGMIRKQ
Sequence of hGABAAR (α3β3γ2) (P28472 26-473 partner): as the sequence (P28472 26-473 partner) above
Sequence of hGABAAR (α3β3γ2) (P18507 40-475): as the sequence (P18507 40-475) above

hGABAAR (α5β3γ2) = hGABAAR (α5β3γ2) (Homo sapiens, UniProt P18507+P31644); assay type: cell-based
Sequence of hGABAAR (α5β3γ2) (P31644 32-462): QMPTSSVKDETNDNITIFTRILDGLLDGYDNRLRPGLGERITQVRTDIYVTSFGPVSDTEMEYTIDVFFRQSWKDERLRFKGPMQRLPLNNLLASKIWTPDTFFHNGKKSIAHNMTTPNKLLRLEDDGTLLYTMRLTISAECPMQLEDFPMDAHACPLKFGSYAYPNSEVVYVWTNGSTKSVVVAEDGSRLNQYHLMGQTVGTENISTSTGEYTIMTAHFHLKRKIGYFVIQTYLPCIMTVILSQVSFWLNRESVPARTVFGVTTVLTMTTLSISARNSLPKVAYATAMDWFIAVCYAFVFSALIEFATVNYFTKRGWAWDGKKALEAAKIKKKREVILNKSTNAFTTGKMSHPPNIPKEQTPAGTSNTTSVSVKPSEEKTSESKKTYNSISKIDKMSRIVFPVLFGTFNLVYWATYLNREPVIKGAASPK
Sequence of hGABAAR (α5β3γ2) (P28472 26-473 partner): as the sequence (P28472 26-473 partner) above
Sequence of hGABAAR (α5β3γ2) (P18507 40-475): as the sequence (P18507 40-475) above

mice = conditions: ref Lewter et al., 2017; cited from earlier work

Q: Which “activity in Vogel conflict test (punished drinking)” value (rats [1]; ref Poe et al., 2016) does the source give for `C#Cc1ccc2c(c1)C(c1ccccn1)=NCc1c(C(=O)OCC)ncn1-2` [HZ-166] here?
A: not active

Q: And the marble-burying [2]?
A: decreased marble-burying

Q: And the “reduction of convulsions induced by PTZ” value (rats [3]; 30 mg/kg)?
A: 60%

Q: What does the source list for `CN1C(=O)CN=C(c2ccccc2)c2cc(Cl)ccc21` [Diazepam, diazepam]?
A: GABAA-a2 Max (%GABA) (hGABAAR (α2β3γ2); HEK293 cells, human α2β3γ2, peak GABA EC15-evoked current): 203.4 %GABA; GABAA-a1 Max (%GABA) (hGABAAR (α1β3γ2)): 171.9 %GABA; GABAA-a3 Max (%GABA) (hGABAAR (α3β3γ2); HEK293 cells, human α3β3γ2, peak GABA EC15-evoked current): 265.6 %GABA; GABAA-a5 Max (%GABA) (hGABAAR (α5β3γ2); HEK293 cells, human α5β3γ2, peak GABA EC15-evoked current): 220.7 %GABA

Q: With `CCCC(CCC)C(=O)O` [Valpro, valproic acid] as the compound, how does the “Anticonvulsant Effect (percent of animals protected, no clonic convulsions)” value (rats [3]; valproic acid 300 mg/kg, 35 mg/kg pentylenetetrazole s.c.) read?
A: 100 ^* percent

Q: Which results are given for `NCCCC(=O)O` [GABA]?
A: average maximum negative current amplitude (hGABAAR (α2β3γ2); saturating concentration of GABA, α2β3γ2): 0.8 nA; average maximum negative current amplitude (hGABAAR (α3β3γ2); saturating concentration of GABA, α3β3γ2): 1.0 nA; average maximum negative current amplitude (hGABAAR (α5β3γ2); saturating concentration of GABA, α5β3γ2): 0.9 nA

Q: With `C#Cc1ccc2c(c1)C(c1ccccn1)=NCc1c(-c3cnco3)ncn1-2` [Compound 9, 5-(8-Ethynyl-6-(pyridin-2-yl)-4H-benzo[f]imidazo[1,5-a][1,4]diazepin-3-yl)oxazole] as the compound, how does the “activity in Vogel conflict test (punished drinking)” value (rats [1]; ref Poe et al., 2016, listed as KRM-II-81) read?
A: increased punished drinking; also recorded: efficacious

Q: What about the acid-induced pain behaviors (mice) of the same compound?
A: attenuated acid-induced pain behaviors
